# Publication PMC12722729 (Scientific Reports, 2025)
# Where “and” joins values, the source holds several entries; their conditions need not be identical. Equal entries are not always repeated. Where two headings read alike, the source gives them in different places.
# Tests used:
# [1] = tested on: Jurkat cells; experiment: MTT cytotoxicity assay, Jurkat cells; type: cell-based, human; conditions: 24 h, read-out: IC50 for Jurkat cell proliferation
# In short: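 Jurkat E6-1 cells were grown in RPMI-1640 with L-glutamine, 10% FBS and 1% penicillin-streptomycin at 37 °C and 5% CO2. The test compound was diluted 1:2 serially in medium from a top concentration of 10 or 5 µM. Cells at a final 1 × 10⁶ cells/mL were exposed for 24 h. MTT was added (final 0.45 mg/mL) for 4 h at 37 °C, formazan was dissolved in DMSO, and OD was read at 570 nm. IC50 was taken as 50% growth inhibition. Three independent experiments, mean ± SEM.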
# [2] = tested on: WIL2-NS cells; experiment: MTT cytotoxicity and selectivity index, WIL2-NS cells; type: cell-based, human; conditions: IC50 WIL2-NS compared to IC50 Jurkat
# [3] = tested on: p21; experiment: Western blot, p21; type: cell-based, human; conditions: Jurkat, OC2 at IC50, 0.5-6 h
# In short: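 Jurkat cells at 1 × 10⁶ cells/mL were treated for 0.5 to 6 h, then washed in ice-cold PBS and lysed in RIPA buffer (spun 13500 rpm, 30 min, 4 °C). Protein was measured by Bradford assay and 25 µg per lane run on SDS-PAGE, then transferred to PVDF. Blots were blocked in 5% BSA/TBS-T for 1.5 h, given primary antibody overnight at 4 °C and HRP anti-rabbit for 1 h, then detected by ECL. β-actin served as loading control; band intensity is in arbitrary units, n = 3.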
# [4] = tested on: caspase-3; experiment: CaspGLOW active caspase staining, caspase-3; type: cell-based, human; conditions: Jurkat, OC2 at IC50, 4 h
# In short: (§1)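 Jurkat E6-1 cells in RPMI-1640 with 10% FBS at 1 × 10⁶ cells/mL were exposed to the test compound for 2 or 4 h. Cells were washed, resuspended in fresh medium and stained 1 h at 37 °C with a FITC-conjugated inhibitor: IETD-FMK (caspase-8), LEHD-FMK (caspase-9) or DEVD-FMK (caspase-3). After washing, cells were read by flow cytometry. Mean ± SEM of 3 replicates; ANOVA/Tukey versus untreated.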
# [5] = tested on: Jurkat cells; experiment: TMRE staining, mitochondrial membrane potential; type: cell-based, human
# [6] = tested on: caspase-9; experiment: CaspGLOW active caspase staining, caspase-9; type: cell-based, human; conditions: Jurkat, OC2 at IC50, 2 and 4 h
# In short: as §1
# [7] = tested on: caspase-8; experiment: CaspGLOW active caspase staining, caspase-8; type: cell-based, human; conditions: Jurkat, OC2 at IC50, 2 and 4 h
# In short: as §1
# [8] = tested on: Jurkat cells; experiment: DHE staining, intracellular ROS; type: cell-based, human; conditions: OC2 at IC50, 1-6 h
# [9] = tested on: Jurkat cells; experiment: Annexin V-FITC/propidium iodide labelling; type: cell-based, human; conditions: 24 h, each compound at its IC50, mean ± SEM
# In short: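 Cells were spun at 220 x g for 5 min at 4 °C and washed in chilled PBS. They were stained with Annexin V-FITC in binding buffer for 13 min at room temperature in the dark, then with PI for 2 min. Samples were diluted in binding buffer and analysed by flow cytometry.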
# [10] = tested on: K562 cells; conditions: cited from earlier work
# [11] = cited from earlier work
# [12] = tested on: cleaved-PARP; experiment: Western blot, cleaved-PARP; type: cell-based, human; conditions: Jurkat, OC2 at IC50, 0.5-6 h
# In short: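 Jurkat cells (1 × 10⁶ cells/mL) were treated with the test compound at its IC50 for 0.5–6 h. Cells were washed in ice-cold PBS and lysed in RIPA, and lysates were cleared at 13500 rpm for 30 min at 4 °C; protein was measured by Bradford. 25 µg per lane was run on SDS-PAGE and transferred to PVDF. Membranes were blocked in 5% BSA/TBS-T for 1.5 h, given primary antibody overnight at 4 °C and HRP anti-rabbit for 1 h, and developed by ECL. β-actin served as loading control. Three independent replicates, arbitrary units, mean ± SEM.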
# [13] = tested on: Jurkat cells; experiment: NAC pre-treatment followed by Annexin V-FITC/PI; type: cell-based, human; conditions: 20 or 50 µM NAC 1 h, then OC2 at IC50 24 h
# [14] = tested on: Jurkat cells; experiment: Cell cycle checkpoint analysis; type: cell-based, human; conditions: OC2 at IC50, 2 and 4 h
smiles,measurement,setting,value
"COc1cc([C@@H]2c3cc4c(cc3[C@@H](O[C@@H]3O[C@@H]5CO[C@@H](C)O[C@H]5[C@H](O)[C@H]3O)[C@H]3COC(=O)[C@H]23)OCO4)cc(OC)c1O [ETO, Etoposide, reference compound]",IC50,"[1]; Homo sapiens, Jurkat",870 ± 60 nM
"CC(C)N(C(=S)[S][Sn]([c]1ccccc1)([c]1ccccc1)[c]1ccccc1)C(C)C [OC2, Triphenyltin(IV) diisopropyl dithiocarbamate]",Selectivity index (SI),[2],5.5
same,p21 protein expression,[3],statistically significant (p < 0.05) at later time points (4 and 6 h)
same,Caspase-3 positive cells,[4],significant increase in caspase-3 positive cells
same,TMRE-negative cells (loss of ΔΨm),"[5]; OC2 at IC50, 1 h",slight increase in TMRE-negative cells
same,TMRE-negative cells (loss of ΔΨm),"[5]; OC2 at IC50, 2 h",33.0 ± 4.5%
same,TMRE-negative cells (loss of ΔΨm),"[5]; OC2 at IC50, 4 h",37.4 ± 2.4%
same,TMRE-negative cells (loss of ΔΨm),"[5]; OC2 at IC50, 6 h",43.2 ± 5.5%
same,Cells with active caspase-9,[6],steadily increased from 2 to 4 h post-treatment
same,IC50,"[1]; MTT, mean ± S.E.M",100 ± 10 nM
same,Caspase-8 activation,[7],remained unchanged compared to the control up to 4 h
same,Intracellular ROS production,[8],time-dependent increase in ROS production
same,Percentage of apoptotic events,[9],55.6 ± 5.0% and 55% and 55.6 ± 4.95%
same,"ROS levels, K562","[10]; IC50 dose, 6 h",substantial elevation in ROS levels (p < 0.05)
same,"Apoptotic cells, K562",[10]; at IC50 concentration,57.1 ± 4.5%
same,"Cell cycle progression, K562",[10],blocking cell cycle progression at the S phase checkpoint
same,"Selectivity index (SI), K562 cells",[10],1
same,IC50,"[10]; read-out: IC50 (inhibiting 50% of cell growth), K562 cells",550 nM
same,Predicted CaCo2 permeability / intestinal absorption,[11]; ADMETlab prediction,might possess good intestinal absorption
same,Inhibition of major CYP450 enzymes (predicted),[11]; in silico,predicted not to inhibit any major CYP450 enzymes
same,Mutagenic and carcinogenic potential (predicted),[11]; in silico,may lack mutagenic and carcinogenic potential
same,P-gp substrate or inhibitor (predicted),[11]; in silico,unlikely to be a substrate or inhibitor of P-gp
same,Skin sensitization or liver injury (predicted),[11]; in silico,might not cause skin sensitization or liver injury
same,Cleaved-PARP protein expression,[12],marked rise (p < 0.05) at 6 h
same,Apoptotic cells after NAC pre-treatment,[13],significantly decreased the number of apoptotic cells
same,Cell cycle distribution,[14],halted the Jurkat cell cycle in the G0/G1 phase
"C=CCN(CC=C)C(=S)[S][Sn]([S]C(=S)N(CC=C)CC=C)([c]1ccccc1)[c]1ccccc1 [OC3, Diphenyltin(IV) diallyl dithiocarbamate]",Selectivity index (SI),[2],0.42
same,IC50,"[1]; MTT, mean ± S.E.M",2800 ± 130 nM
same,Percentage of apoptotic events,[9],86.7 ± 2.9%
"CC(C)N(C(=S)[S][Sn]([S]C(=S)N(C(C)C)C(C)C)([c]1ccccc1)[c]1ccccc1)C(C)C [OC1, Diphenyltin(IV) diisopropyl dithiocarbamate]",Selectivity index (SI),[2],0.37
same,IC50,"[1]; MTT, mean ± S.E.M",7100 ± 600 nM
same,Percentage of apoptotic events,[9],68.1 ± 4.2%
"CCN(CC)C(=S)[S][Sn]([c]1ccccc1)([c]1ccccc1)[c]1ccccc1 [OC5, Triphenyltin(IV) diethyldithiocarbamate]",Selectivity index (SI),[2],0.57
same,IC50,"[1]; MTT, mean ± S.E.M",350 ± 10 nM
same,Percentage of apoptotic events,[9],73.4 ± 4.8%
"C=CCN(CC=C)C(=S)[S][Sn]([c]1ccccc1)([c]1ccccc1)[c]1ccccc1 [OC4, Triphenyltin(IV) diallyl dithiocarbamate]",Selectivity index (SI),[2],1
same,IC50,"[1]; MTT, mean ± S.E.M",200 ± 10 nM
same,Percentage of apoptotic events,[9],84.5 ± 5.3%
